Test results published in ChEMBL document CHEMBL5357066, “Development of Novel Membrane Disrupting Lipoguanidine Compounds Sensitizing Gram-Negative Bacteria to Antibiotics” (ACS Med Chem Lett, 2024).
The source made the active and inactive calls. The calls are words filed in the database; no cut-off is given here.

Experiments:
Klebsiella pneumoniae [1] = assay: Synergistic antibacterial activity against Klebsiella pneumoniae M6 assessed as reduction in rifampicin MIC at 8 to 32 microg/ml incubated for overnight by microbroth dilution checkerboard assay; format: functional, organism-based; conditions: dose 8-32 µg/ml
In short: (§1)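 Broth microdilution in Tryptic Soy Broth, with rifampicin in a 2-fold dilution series combined with the second agent. Bacteria were grown overnight in TSB, back-diluted, then incubated with the compounds overnight at 37 °C. MIC was taken as the lowest concentration with no visible growth (<0.1 OD600).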

Escherichia coli [2] = assay: Synergistic antibacterial activity against Escherichia coli NCTC 12923 assessed as reduction in rifampicin MIC at 32 microg/ml incubated for overnight by microbroth dilution checkerboard assay; format: functional, organism-based; conditions: dose 32.0 µg/ml
In short: (§2)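 Checkerboard microdilution under MIC conditions (TSB, overnight, 37 °C). Two-fold series of each agent were combined on one plate before bacteria were added, and single-agent MICs were measured on the same plate. FIC = sum of combination MIC/alone MIC for each agent, taken from the most synergistic well. Three independent repeats, mean ± SD. ≤0.5 was taken as strong synergy and 0.5–<1 as weak.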

Pseudomonas aeruginosa [3] = assay: Potentiation of doxycycline induced antibacterial activity against Pseudomonas aeruginosa NCTC 13437; format: functional, organism-based
Cell membrane [4] = assay: Induction of outer membrane permeabilization in Escherichia coli NCTC 12923 assessed as increase fluorescence intensity by measuring NPN uptake factor measured immediately for 2 hrs by fluorescence based analysis; format: subcellular
In short: (§3)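 NPN outer-membrane uptake. Overnight TSB cultures (37 °C, 200 rpm) were subcultured 1:20 for 2 h to mid-log, washed, and resuspended in 5 mM HEPES with 5 mM glucose, pH 7.2. Cells were mixed with assay buffer containing 10 µM NPN, then with compound, polymyxin B (positive control) or buffer. Fluorescence (ex 350, em 420 nm) was monitored immediately for 2 h.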

Cell membrane [5] = assay: Induction of outer membrane permeabilization in Acinetobacter baumannii AYE assessed as increase fluorescence intensity by measuring NPN uptake factor measured immediately for 2 hrs by fluorescence based analysis; format: subcellular; in short: as §3
Cell membrane [6] = assay: Induction of outer membrane permeabilization in Pseudomonas aeruginosa NCTC 13437 assessed as increase fluorescence intensity by measuring NPN uptake factor measured immediately for 2 hrs by fluorescence based analysis; format: subcellular; in short: as §3
Cell membrane [7] = assay: Induction of outer membrane permeabilization in Acinetobacter baumannii ATCC 17978 assessed as increase fluorescence intensity by measuring NPN uptake factor measured immediately for 2 hrs by fluorescence based analysis; format: subcellular; in short: as §3
Pseudomonas aeruginosa [8] = assay: Synergistic antibacterial activity against Pseudomonas aeruginosa PAO1 assessed as reduction in rifampicin MIC at 8 to 32 microg/ml incubated for overnight by microbroth dilution checkerboard assay; format: functional, organism-based; conditions: dose 8-32 µg/ml; in short: as §1
Pseudomonas aeruginosa [9] = assay: Synergistic antibacterial activity against Pseudomonas aeruginosa NCTC 13437 assessed as fractional inhibitory concentration index incubated for overnight in presence of rifampicin by microbroth dilution checker board assay; format: functional
In short: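 Checkerboard microdilution in Tryptic Soy Broth, run like the MIC assay. Overnight TSB cultures were back-diluted to OD 0.01 and added 1:1 to the combined two-fold series of both agents, then incubated overnight at 37 °C. Growth/no-growth was called at <0.1 OD600. MICs alone were read on the same plates. FIC index came from the most synergistic well; three independent repeats, mean ± SD.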

Cell membrane [10] = assay: Induction of outer membrane permeabilization in Klebsiella pneumoniae NCTC 13368 assessed as increase fluorescence intensity by measuring NPN uptake factor measured immediately for 2 hrs by fluorescence based analysis; format: subcellular; in short: as §3
Pseudomonas aeruginosa [11] = assay: Potentiation of doxycycline induced antibacterial activity against Pseudomonas aeruginosa PAO1; format: functional, organism-based
Klebsiella pneumoniae [12] = assay: Potentiation of doxycycline induced antibacterial activity against Klebsiella pneumoniae M6; format: functional, organism-based
Pseudomonas aeruginosa [13] = assay: Synergistic antibacterial activity against Pseudomonas aeruginosa NCTC 13437 assessed as reduction in rifampicin MIC at 8 to 32 microg/ml incubated for overnight by microbroth dilution checkerboard assay; format: functional, organism-based; conditions: dose 8-32 µg/ml; in short: as §1
Cell membrane [14] = assay: Induction of outer membrane permeabilization in Pseudomonas aeruginosa PAO1 assessed as increase fluorescence intensity by measuring NPN uptake factor measured immediately for 2 hrs by fluorescence based analysis; format: subcellular; in short: as §3
Acinetobacter baumannii = assay: Synergistic antibacterial activity against Acinetobacter baumannii ATCC 17978 assessed as reduction in rifampicin MIC at 32 microg/ml incubated for overnight by microbroth dilution checkerboard assay; format: functional, organism-based; conditions: dose 32.0 µg/ml; in short: as §2
Klebsiella pneumoniae [15] = assay: Synergistic antibacterial activity against Klebsiella pneumoniae NCTC 13368 assessed as reduction in rifampicin MIC at 8 to 64 microg/ml incubated for overnight by microbroth dilution checkerboard assay; format: functional, organism-based; conditions: dose 8-64 µg/ml; in short: as §2
Escherichia coli [16] = assay: Potentiation of doxycycline induced antibacterial activity against Escherichia coli NCTC 12923; format: functional, organism-based
Klebsiella pneumoniae [17] = assay: Synergistic antibacterial activity against Klebsiella pneumoniae NCTC 13368 assessed as fractional inhibitory concentration index incubated for overnight in presence of rifampicin by microbroth dilution checker board assay; format: functional; in short: as §2

CCCCCCCCCCNC(=N)NCCCCN
Activity (Klebsiella pneumoniae [1]): Active
Activity (Escherichia coli [2]): Active
Activity (Pseudomonas aeruginosa [3]): Active
Activity (Cell membrane [4]): > 1
Activity (Cell membrane [5]): > 1
Activity (Cell membrane [6]): > 1
Activity (Cell membrane [7]): > 1
Activity (Pseudomonas aeruginosa [8]): Active
fractional inhibitory concentration index (FICI) (Pseudomonas aeruginosa [9]): 0.15
Activity (Cell membrane [10]): > 1
Activity (Pseudomonas aeruginosa [11]): Active
Activity (Klebsiella pneumoniae [12]): Active
Activity (Pseudomonas aeruginosa [13]): Active
Activity (Cell membrane [14]): > 1
Activity (Acinetobacter baumannii): Active
Activity (Klebsiella pneumoniae [15]): Active
Activity (Escherichia coli [16]): Active
fractional inhibitory concentration index (FICI) (Klebsiella pneumoniae [17]): 0.1
